Calls of active or inactive are those of the source. No cut-off for these calls is given here.
How the values were obtained:
Liver carboxylesterase 1 = target: T1, Liver carboxylesterase 1 (Homo sapiens, UniProt P23141); assay: Inhibition of human CES1 at 1 to 10 uM relative to control
T1 sequence (P23141 whole entry): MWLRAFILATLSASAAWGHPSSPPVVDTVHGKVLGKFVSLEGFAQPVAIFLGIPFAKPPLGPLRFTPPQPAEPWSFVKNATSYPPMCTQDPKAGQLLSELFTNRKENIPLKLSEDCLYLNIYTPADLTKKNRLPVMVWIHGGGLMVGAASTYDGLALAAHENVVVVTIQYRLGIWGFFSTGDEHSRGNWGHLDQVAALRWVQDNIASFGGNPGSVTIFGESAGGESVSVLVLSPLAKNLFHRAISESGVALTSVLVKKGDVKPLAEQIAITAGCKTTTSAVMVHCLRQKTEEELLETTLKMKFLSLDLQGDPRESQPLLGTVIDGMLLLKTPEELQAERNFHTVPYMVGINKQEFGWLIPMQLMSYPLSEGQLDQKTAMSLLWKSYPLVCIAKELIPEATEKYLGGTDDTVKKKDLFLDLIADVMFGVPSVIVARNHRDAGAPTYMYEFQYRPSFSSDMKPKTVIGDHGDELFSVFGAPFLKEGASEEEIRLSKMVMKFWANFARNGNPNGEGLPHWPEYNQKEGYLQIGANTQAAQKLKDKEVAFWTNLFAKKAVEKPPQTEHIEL

[1] = target: T2, Platelet-activating factor acetylhydrolase (Homo sapiens) (UniProt Q13093); assay: Inhibition of human PLA2G7 at 1 to 10 uM relative to control
T2 sequence (whole entry): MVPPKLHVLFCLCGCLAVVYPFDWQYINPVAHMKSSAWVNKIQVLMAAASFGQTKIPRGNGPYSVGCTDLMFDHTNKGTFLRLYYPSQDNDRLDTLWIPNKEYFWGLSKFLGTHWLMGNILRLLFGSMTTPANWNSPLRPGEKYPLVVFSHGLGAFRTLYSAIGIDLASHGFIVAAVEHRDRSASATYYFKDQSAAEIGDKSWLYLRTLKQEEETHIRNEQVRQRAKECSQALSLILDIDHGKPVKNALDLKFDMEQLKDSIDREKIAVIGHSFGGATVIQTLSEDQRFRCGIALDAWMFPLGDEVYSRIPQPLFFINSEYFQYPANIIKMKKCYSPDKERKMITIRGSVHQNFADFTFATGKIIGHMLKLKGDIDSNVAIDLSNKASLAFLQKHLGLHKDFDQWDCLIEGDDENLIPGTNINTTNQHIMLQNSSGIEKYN

Mus musculus [2] = assay: Time required for unbound brain concentration to reach above in vitro IC50 for recombinant human MAGL in C57Bl6 mouse at 10 mg/kg, sc
In short: (§1)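 Subcutaneous dosing of C57Bl6 mice in DMSO/Cremophor/saline (5:5:90). Plasma (NaF/K2EDTA tubes) and cerebellum collected at 0.5–24 h, 3 mice per time point. Cerebellum diluted 1:4 (w/v) with water and homogenized; samples deproteinated with methanol/acetonitrile plus internal standard, then HPLC-MS/MS. LLOQ 1.0 ng/mL plasma, 0.5 ng/mL brain homogenate. PK parameters by noncompartmental analysis.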

[3] = target: T3, Monoglyceride lipase (Homo sapiens) (UniProt Q99685); assay: Inhibition of MAGL in human brain vascular pericytes; type: cell-based
T3 sequence (whole entry): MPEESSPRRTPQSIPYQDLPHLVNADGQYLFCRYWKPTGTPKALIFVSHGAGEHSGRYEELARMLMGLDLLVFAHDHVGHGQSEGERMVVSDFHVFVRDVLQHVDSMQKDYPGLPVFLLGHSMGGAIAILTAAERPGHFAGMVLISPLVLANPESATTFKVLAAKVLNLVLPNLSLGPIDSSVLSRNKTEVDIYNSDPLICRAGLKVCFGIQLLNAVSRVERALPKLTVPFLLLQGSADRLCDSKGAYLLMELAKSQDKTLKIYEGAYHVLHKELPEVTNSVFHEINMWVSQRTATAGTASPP
In short: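 Human brain vascular pericytes grown in DMEM/F12 with 5% heat-inactivated FBS and pericyte growth supplement, then given alkyne-tagged probe (1000× DMSO stock) in medium for 1 h at 37 °C. Pellets lysed in PBS/0.25% SDS, proteome normalized to 1.0 mg/mL, Cu-catalyzed click with TAMRA azide, SDS-PAGE in-gel fluorescence. Two MAGL bands averaged; two biological replicates fitted to a dose–response curve.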

[4] = target: T4, CES1 (liver carboxylesterase 1) (Homo sapiens, UniProt P23141); assay: Inhibition of human CES1 at 10 uM relative to control
T4 sequence (P23141 whole entry): T1 sequence (P23141 whole entry)

Mus musculus [5] = assay: In vivo inhibition of MAGL in C57Bl6 mouse assessed as increase in 2-AG levels in brain at 1 mg/kg, sc measured at 2 hrs by LC-MS/MS method; type: functional, organism-based
In short: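 C57Bl6 mice, 7 weeks old, 4 per cage, food and water ad libitum, dosed subcutaneously in DMSO/Cremophor/saline (5:5:90, v/v/v). Brains taken after isoflurane, cardiac puncture and cervical dislocation at 0.5, 1, 2, 4, 8, 12 and 24 h (3 mice per time point); vehicle group at 1 h. Frozen in liquid nitrogen, homogenized in 3 volumes PMSF/NH4OAc buffer pH 2.0, d5-2-AG internal standard, ACN extraction, LC-MS/MS (positive ESI, SRM).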

[6] = Cmax in C57Bl6 mouse brain at 1 mg/kg, sc; type: ADME, organism-based; set-up: dose 1 mg/kg, route subcutaneous; in short: as §1

| SMILES | inhibition (INH) (Liver carboxylesterase 1) [%] | inhibition [1] [%] | Time (Mus musculus [2]) [h] | inhibition [3] | inhibition at 10 µM [4] [%] | inhibition (Mus musculus [5]) | Cmax [6] [nM] |
| --- | --- | --- | --- | --- | --- | --- | --- |
| O=C(OC(C(F)(F)F)C(F)(F)F)N1CC(c2ccn(-c3ccccc3)n2)C1 | > 70 | > 70 | 8 | Active | – | – | – |
| O=C(OC(C(F)(F)F)C(F)(F)F)N1CCC(c2ccn(-c3ccccc3)n2)CC1 | – | – | – | – | > 70 | Active | 0.14 |

From ChEMBL document CHEMBL4028902, “Azetidine and Piperidine Carbamates as Efficient, Covalent Inhibitors of Monoacylglycerol Lipase” (J Med Chem, 2017)
